Compound activity deposited in PubChem by several laboratories.
UCH37 DUB inh – inhibitors of human deubiquitinating enzyme UCH37. Q9Y5K5. inhibition, % (test concentration not listed). AID 588478. purified proteasome/UCH37, Ub-AMC cleavage fluorescence. 0.33% of 330,000 active;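 active = mean inhibition over replicate wells above about 20%, limit read from the data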
Target sequence (Q9Y5K5 whole entry, looked up): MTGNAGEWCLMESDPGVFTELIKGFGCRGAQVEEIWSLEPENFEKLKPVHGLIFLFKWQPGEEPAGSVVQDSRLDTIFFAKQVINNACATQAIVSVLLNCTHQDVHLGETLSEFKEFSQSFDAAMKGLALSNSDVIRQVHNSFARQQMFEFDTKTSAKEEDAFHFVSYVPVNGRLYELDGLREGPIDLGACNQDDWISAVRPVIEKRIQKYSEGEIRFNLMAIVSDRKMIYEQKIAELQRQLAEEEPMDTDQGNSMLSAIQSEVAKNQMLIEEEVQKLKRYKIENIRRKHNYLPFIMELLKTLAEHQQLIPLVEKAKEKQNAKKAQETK
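System: Proteasome-associated human UCH37 deubiquitinase; Input: 0.15 nM proteasome in added enzyme buffer; Also added: Ub-AMC substrate from 1 µM stock; Incubation: 30 min compound-proteasome preincubation then 25 min substrate reaction, room temperature; Detection: fluorescence, ex 355 nm, em 460 nm; Read-out: % inhibition of Ub-AMC cleavage fluorescence; Benchmarks: no-proteasome and no-compound wells.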
Calb FLC – C. albicans growth modulation with fluconazole; C. albicans CaCi-2 + fluconazole, Alamar Blue growth, 48 h; growth inhibition, % (no concentration beside the values); 0.57% of 300,000 active;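 active = growth inhibition above about 58% in most replicates, limit read from the data, passing the limit was not always enough; inconclusive = exactly half the replicates above a set limit; inactive = most replicates below a set limit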;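 note: all wells also contain fluconazole at 8 µg/ml as a sub-toxic cotreatment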
ALR inh – blocks human ALR sulfhydryl oxidase activity. AID 485317. purified ALR, DTT oxidation, H2O2 HRP-luminol luminescence. 3.8% of 290,000 active. inhibition, % (test concentration not listed);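 active = mean replicate inhibition above about 79%, with every replicate also reaching it, limit read from the data; inconclusive = only one of the two criteria met; inactive = mean below limit and not every replicate reaching it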
Target sequence (P55789 whole entry, looked up): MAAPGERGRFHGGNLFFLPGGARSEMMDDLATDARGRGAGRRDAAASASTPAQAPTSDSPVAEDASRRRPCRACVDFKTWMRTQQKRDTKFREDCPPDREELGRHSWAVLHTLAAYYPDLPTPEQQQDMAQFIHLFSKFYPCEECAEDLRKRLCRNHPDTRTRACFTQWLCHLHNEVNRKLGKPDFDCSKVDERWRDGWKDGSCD
NALP1 inh – NALP1 inhibition | inhibition, % at 10 µM | 0.61% of 280,000 active | S. cerevisiae NALP1/ASC/caspase-1 growth, X-gal OD620, 72 h; in the data active = inhibition mostly above about 24%, no sharp cut-off; inactive = mostly below about 32%
NALP3 yeast inh – inhibitors of NALP3 inflammasome in yeast. inhibition, % at 10 µM. Yeast reconstituted NLRP3/ASC/caspase-1, beta-gal luminescence, 24 h. AID 2825. 0.39% of 330,000 active;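 active = inhibition of 50% or more; inactive = inhibition below 50%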
ATG4B inh – blocks human ATG4B protease cleavage of LC3 substrate. inhibition, % at 8.33 µM. 0.51% of 340,000 active. Q9Y4P1. ATG4B cleavage of LC3-PLA2, NBD-HPC fluorescence, 1 h; in the data active = inhibition above about 40%
Of the large screens only hits and unclear results are named; the others gave an inactive call. Sampled rows, rich in hits. Any-hit rate of the full collection: about 4.8%.

COc1ccc(-c2cc(C(F)F)n3ncc(C(=O)Nc4c(C)n(C)n(-c5ccccc5)c4=O)c3n2)cc1	none
c1ccc(Nc2nc(CSc3ncn[nH]3)cs2)cc1	ALR inh 94
Cc1cccc(CSC2=NCCN2C(=O)c2ccc(S(=O)(=O)N(C)C)cc2)c1	none
COc1cc(/C=C2\SC(=S)N(NC(C)=O)C2=O)ccc1OC(=O)c1ccco1	ALR inh 97.7 (no result: UCH37 DUB inh, Calb FLC, NALP1 inh)
CCc1cc2cccc(C)c2nc1SCC(=O)NC1CCCC1	none
O=C(CNC(=O)c1cccnc1)NN=Cc1ccc(O)cc1O	none (no result: Calb FLC, ALR inh, NALP1 inh, NALP3 yeast inh, ATG4B inh)
COc1ccccc1-c1cc(-c2ccc(O)cc2)nc(N)c1C#N	ALR inh 96
COc1cc(/C=N/NC(=O)CSc2n[nH]c(=O)[nH]c2=O)cc(OC)c1O	ALR inh 98 (no result: UCH37 DUB inh)
CCN1C(=NN)c2cccc3cccc1c23	none (no result: Calb FLC, ALR inh, NALP1 inh, NALP3 yeast inh, ATG4B inh)
CCOC(=O)C(C)=NNC(=O)c1ccc([N+](=O)[O-])cc1	none (no result: Calb FLC, ALR inh, NALP1 inh, NALP3 yeast inh, ATG4B inh)
O=C1NN(c2ccccc2)C(=O)/C1=C/c1coc2ccccc2c1=O	ALR inh 97 (no result: UCH37 DUB inh)
Cc1nnc(SCC(=O)Nc2nc(-c3ccc(F)cc3)cs2)[nH]c1=O	ALR inh 99 (no result: UCH37 DUB inh)
CN(C)CCCn1c(=S)[nH]c2sc3c(c2c1=O)CCCC3	ALR inh 99
O=C(C1CCN(c2ncnc3c2nc2n3CCCCC2)CC1)N1CCN(c2cccc(Cl)c2)CC1	ATG4B inh 46.9
O=C(CSc1nnc(-c2ccccn2)n1Cc1ccco1)c1ccc(Cl)cc1	ALR inh 97.3
O=C1C(Cl)=C(NCC2CCCO2)C(=O)N1C1CCCCC1 (centres undefined)	ALR inh 98
CNC(=S)NNC(=O)c1sccc1OCc1ccc(Cl)cc1Cl	none
COc1ccc([C@H]2/C=C\CN(Cc3ccc(N(C)C)cc3)[C@@H](C)C(=O)N2Cc2ccc(F)cc2)cc1	ALR inh 98 (no result: NALP1 inh)
CCOc1ccccc1NC(=O)c1nc(S(=O)(=O)Cc2ccccc2)ncc1Cl	ALR inh 96.1
COc1ccc(O)c(C=NNC(=O)CCn2nnc3ccccc32)c1	none (no result: Calb FLC, ALR inh, NALP1 inh, NALP3 yeast inh, ATG4B inh)
COCCn1c(SCC(=O)N2CCN(c3ccccc3)CC2)nc2c(c1=O)SC(C)C2 (centres undefined)	none
C=CCn1c(C)cc(C2=NNC(=NC(C)(C)C)SC2)c1C	ALR inh 98.8 (no result: UCH37 DUB inh)
COc1c(OC)c(O)c2c(=O)cc(-c3c(O)cccc3O)oc2c1OC	ALR inh 96.6
Cc1cccc(NCc2n[nH]c(=S)n2-c2ccccc2)c1	none
Cc1ccc(NC(=S)C2=C(O)c3sccc3N(C)S2(=O)=O)cc1	UCH37 DUB inh 24.0
CC(=NN=Cc1cccc(F)c1)c1nnn(-c2nonc2N)c1C	none (no result: Calb FLC, ALR inh, NALP1 inh, NALP3 yeast inh, ATG4B inh)
OCCNc1cc(-n2nc(-c3ccccc3)cc2-c2ccccc2)ncn1	ALR inh 96.5
S=c1[nH]nc(-c2ccccc2)n1/N=C/c1cccs1	Calb FLC 104.7 (no result: UCH37 DUB inh)
CCOC(=O)c1ccc(N2C(=O)CC(SCC(=O)Nc3ccc(S(N)(=O)=O)cc3)C2=O)cc1 (centres undefined)	ALR inh 99
CN(C)CC(O)CN(c1ccccc1)c1ccccc1 (centres undefined)	ALR inh 99.0
CC(=O)n1c2ccccc2c2nc(NC(C)C)sc21	ALR inh 99.4
CNC(=O)c1ccc(Nc2nnc(-c3ccc(C)c(S(N)(=O)=O)c3)c3ccccc23)cc1	none
CSc1nnc(C(C)(C)C)c(=O)n1N=Cc1ccc(Cl)cc1	none (no result: Calb FLC, ALR inh, NALP1 inh, NALP3 yeast inh, ATG4B inh)
C=CCN1C(=O)/C(=C/c2ccccc2)SC1=Nc1nccs1	none (no result: Calb FLC, ALR inh, NALP1 inh, NALP3 yeast inh, ATG4B inh)
O=C(Cc1cccs1)N1CCN=C1SCc1ccccc1F	ALR inh 99.2
S=C(NCc1ccccc1Cl)Nc1ccccc1Cl	none
C=CCN1CCN(C(=O)CSc2ccccc2)CC1	none
COCc1cc(=O)[nH]c(N=C(N)Nc2ccc(C)cc2C)n1	none (no result: Calb FLC, ALR inh, NALP1 inh, NALP3 yeast inh, ATG4B inh)
COCCn1c(SCC(=O)c2ccccc2)nc2c(c1=O)SC(C)C2 (centres undefined)	ALR inh 98.8
CC(CCc1ccccc1)=NNC(=O)c1ccccc1	none (no result: Calb FLC, ALR inh, NALP1 inh, NALP3 yeast inh, ATG4B inh)
CCCCNC(=O)N(O)C1N(N=Cc2ccc(N(C)C)cc2)C(=S)SC1(C)C (centres undefined)	none (no result: Calb FLC, ALR inh, NALP1 inh, NALP3 yeast inh, ATG4B inh)
CCOC(=O)Cc1nnc(Nc2ccc(C)cc2)c2ccccc12	Calb FLC inconclusive
CCCCCCCCOc1ccc(C(=O)O)cc1	none (no result: UCH37 DUB inh, Calb FLC, NALP1 inh)
Cc1cccc(C)c1OCc1nc2ccccc2c(=O)n1N=Cc1ccc(OCC(=O)O)cc1	none (no result: Calb FLC, ALR inh, NALP1 inh, NALP3 yeast inh, ATG4B inh)
Clc1ccccc1C1SCC2Nc3ccccc3CN21 (centres undefined)	ALR inh 98
CCN1C(=O)/C(=C/c2ccc(N3CCCC3)cc2)NC1=S	ALR inh 97.3
CCN(CC)S(=O)(=O)c1ccc(C(=O)N2CCN=C2SCc2cccnc2)cc1	ALR inh 98.9
O=C(Nc1ccccc1C(=O)O)c1cccc(S(=O)(=O)Nc2ccc(Br)cc2)c1	ALR inh 98.7
Cn1c(COc2ccc(C(=O)O)cc2)nc2ccccc21	none
Cc1cccc(C)c1NC(=O)C1CCCN(CCCc2ccccc2)C1 (centres undefined)	NALP1 inh 42 (no result: Calb FLC, ALR inh, NALP3 yeast inh)
CC(=NNC(=O)c1cnccn1)c1ccncc1	none (no result: Calb FLC, ALR inh, NALP1 inh, NALP3 yeast inh, ATG4B inh)
Cc1cc(C)nc(NN=Cc2cccc3ccccc23)n1	none (no result: Calb FLC, ALR inh, NALP1 inh, NALP3 yeast inh, ATG4B inh)
Cc1[nH][nH]c(=O)c1C(c1ccc(-c2ccc(Cl)cc2Cl)o1)c1c(C)[nH][nH]c1=O	none (no result: UCH37 DUB inh, Calb FLC, ALR inh, NALP3 yeast inh, ATG4B inh)
O=C(Nc1ccccc1C(=O)O)c1cccc(N2C(=O)c3ccccc3C2=O)c1	none
CN(C)/C=N/c1nc(-c2ccc3ccccc3c2)cs1	none (no result: UCH37 DUB inh)
COC(=O)C(=C/C(C)=C/c1cccnc1)C(=O)OC	ALR inh 92.1
COC(=O)/C(=C/c1cccnc1)NC(=O)c1ccccc1	Calb FLC inconclusive
CCOc1cc(/C=N/NC(=O)CCn2nnc3ccccc32)ccc1O	ALR inh 100 (no result: UCH37 DUB inh)
O=C(NN1C(=O)/C(=C/c2ccc(O)c([N+](=O)[O-])c2)SC1=S)c1ccccc1Cl	UCH37 DUB inh 24.2
COc1ccc(NC(=O)CNC(=O)c2ccc([N+](=O)[O-])cc2)cc1	none
OC(CN1CCN(Cc2ccccc2)CC1)Cn1c2ccccc2c2ccccc21 (centres undefined)	NALP1 inh 50
Cc1ccc(NCc2n[nH]c(=S)n2-c2ccccc2)cc1	ALR inh 98
O=C(Cc1ccc(F)cc1)N1CCC(CC2CC(c3ccc(Cl)cc3)=NO2)(C(=O)NCC2CCCCC2)CC1 (centres undefined)	UCH37 DUB inh 38.7
COc1ccc(CCNC(=O)CSc2nc(O)cc(=O)[nH]2)cc1OC	ALR inh 94.8 (no result: NALP1 inh)
